Measured values as given in publication PMC6028884 (Clinical Pharmacokinetics, 2017).
“Also recorded” adds a separate entry of the source. Each block holds one molecule with its values, some of them ahead of it.

Key:
[1] = cited from earlier work
[2] = Population pharmacokinetic analysis; format: in vivo, human
[3] = format: in vivo, human
In short: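 Used a two-compartment population PK model with first-order absorption and elimination, fitted by nonlinear mixed-effects modelling. Data were LC-MS plasma concentrations from healthy subjects and RA patients given 1–48 mg immediate-release oral doses. Simulations ran 200 replicates using demographics of RA patients from two phase IIb trials.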

[4] = cited from earlier work; remark: listed apart in the source
plasma protein = conditions: cited from earlier work
cytochrome P450 (CYP) 3A = conditions: in vitro; cited from earlier work
CYP2D6 = conditions: in vitro; cited from earlier work
[5] = immediate-release formulation, compared with fasting conditions; cited from earlier work
[6] = strong CYP3A inhibitor ketoconazole; cited from earlier work
rheumatoid arthritis = conditions: phase IIb studies, 12 weeks; cited from earlier work
[7] = Population analysis, point estimate (%RSE), final model
[8] = matched on sex and creatinine clearance
[9] = steady state, matching on other covariates

SMILES: O=C(Nc1nc2cccc(-c3ccc(CN4CCS(=O)(=O)CC4)cc3)n2n1)C1CC1 [filgotinib]
oral clearance in subjects with RA compared with healthy subjects [1]: lower

SMILES: C[C@@H]1CCN(C(=O)CC#N)C[C@@H]1N(C)c1ncnc2[nH]ccc12 [tofacitinib]
oral clearance in subjects with RA compared with healthy subjects [1]: lower

ALAG1 ([2]; Bootstrap analysis, mean): 0.48 h
Additive residual error SD ([2]; Bootstrap analysis, mean): 0.17 ng/mL
Exponent for the effect of body weight on Vc/F (θ5) ([2]; Bootstrap analysis, mean): 0.50
Ka ([2]; Bootstrap analysis, mean): 20.1 h⁻¹
Proportional residual error SD ([2]; Bootstrap analysis, mean): 31%
Q/F ([2]; Bootstrap analysis, mean): 3.24 L/h
Ratio of CL/F in RA patients compared with healthy subjects (θ1) ([2]; Bootstrap analysis, mean): 0.76
Ratio of CL/F in females compared with males (θ2) ([2]; Bootstrap analysis, mean): 0.86
Ratio of Vc/F in females compared with males (θ4) ([2]; Bootstrap analysis, mean): 0.75
Vc/F ([2]; Bootstrap analysis, mean): 145 L
Vp/F ([2]; Bootstrap analysis, mean): 65.4 L
ωIOV2 on ALAG1 (phase II study visits only) ([2]; Bootstrap analysis, mean): 0.079
CL/F ([2]; Bootstrap analysis, mean (188 successful runs out of 200)): 39.8 L/h
ALAG1 ([2]; Bootstrap analysis, median): 0.48 h
Additive residual error SD ([2]; Bootstrap analysis, median): 0.17 ng/mL
Exponent for the effect of body weight on Vc/F (θ5) ([2]; Bootstrap analysis, median): 0.50
Ka ([2]; Bootstrap analysis, median): 12.2 h⁻¹
Proportional residual error SD ([2]; Bootstrap analysis, median): 31%
Q/F ([2]; Bootstrap analysis, median): 3.23 L/h
Ratio of CL/F in RA patients compared with healthy subjects (θ1) ([2]; Bootstrap analysis, median): 0.76
Ratio of CL/F in females compared with males (θ2) ([2]; Bootstrap analysis, median): 0.86
Ratio of Vc/F in females compared with males (θ4) ([2]; Bootstrap analysis, median): 0.75
Vc/F ([2]; Bootstrap analysis, median): 145 L
Vp/F ([2]; Bootstrap analysis, median): 64.6 L
ωIOV2 on ALAG1 (phase II study visits only) ([2]; Bootstrap analysis, median): 0.079
CL/F ([2]; Bootstrap analysis, median (188 successful runs out of 200)): 39.8 L/h
ALAG1 [2, 7]: 0.48 (0.017) h
Additive residual error SD [2, 7]: 0.18 (13) ng/mL
Proportional residual error SD [2, 7]: 31 (13) %
Q/F [2, 7]: 3.23 (2.5) L/h
Ratio of CL/F in RA patients compared with healthy subjects (θ1) [2, 7]: 0.76 (2.9)
Ratio of CL/F in females compared with males (θ2) [2, 7]: 0.86 (2.8)
Ratio of Vc/F in females compared with males (θ4) [2, 7]: 0.75 (1.6)
Vp/F [2, 7]: 64.3 (1.1) L
ωIOV2 on ALAG1 (phase II study visits only) [2, 7]: 0.08 (1.5)
Exponent for the effect of body weight on Vc/F (θ5) ([2]; Population analysis, point estimate (%RSE), final model, (BW/74 kg)^θ5): 0.50 (15.8)
Vc/F ([2]; Population analysis, point estimate (%RSE), final model, reference male, 74 kg): 146 (2.2) L
Ka ([2]; Population analysis, point estimate, final model): 12.3 h⁻¹
lower CL/F in females compared with males ([2]; in vivo): 14%
absorption lag time (ALAG1), estimate (95% CI) ([2]; typical healthy male): 0.48 (0.47–0.49) h
mean absorption time (calculated as 1/Ka), estimate (95% CI) ([2]; typical healthy male): 0.08 (0.04–0.12) h
higher Cmax in females compared with males ([3]; steady state): 26%
higher upadacitinib AUC in females relative to males [3, 9]: 16%
higher upadacitinib AUC in subjects with RA relative to healthy volunteers [3, 9]: 32%
SMILES: CC[C@@H]1CN(C(=O)NCC(F)(F)F)C[C@@H]1c1cnc2cnc3[nH]ccc3n12 [upadacitinib, Upadacitinib]
linearity of pharmacokinetics with respect to dose ([2]; 1-48 mg immediate-release doses): dose-proportional; also recorded: did not deviate significantly from linearity; also recorded: did not significantly deviate from linearity
correlation of clearance with body weight ([2]; in vivo): not correlated
effect of CYP2D6 phenotype on upadacitinib clearance ([2]; phenotype determined from pharmacogenetic analysis): not correlated; also recorded: not a statistically significant covariate
oral clearance (CL/F), population estimate (95% bootstrap CI) ([2]; typical healthy male, body weight 74 kg, creatinine clearance […]): 39.7 (37.8–41.5) L/h
AUC, body weight < 60 kg or > 100 kg compared with 60-100 kg [3, 8]: same
higher Cmax, body weight < 60 kg compared with 60-100 kg [3, 8]: approximately 10%
lower Cmax, body weight > 100 kg compared with 60-100 kg [3, 8]: approximately 10%
upadacitinib dose eliminated unchanged in urine [4]: Approximately 20%
accumulation in plasma ([4]; multiple twice-daily dosing): no accumulation
dose proportionality of exposures ([4]; over the evaluated dose range): approximately dose proportional
functional half-life ([4]; phase I studies, immediate-release capsules): approximately 4 h
tolerability ([4]; single doses up to 48 mg and multiple twice-daily doses up to 24 mg, immediate-release capsules): well-tolerated
plasma protein binding (plasma protein): < 50%
substrate status for CYP3A (cytochrome P450 (CYP) 3A): non-sensitive substrate
contribution of CYP2D6 to metabolism (CYP2D6): potentially minor metabolic contribution; also recorded: minor contributor
decrease of Cmax by food [5]: approximately 20%
delay of time to Cmax (Tmax) by food [5]: approximately 2 h
increase of upadacitinib exposures by ketoconazole [6]: approximately 75%
safety profile (rheumatoid arthritis): acceptable safety profile
